This is an account of results in PubChem BioAssay.

Active and inactive are the calls of the source.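 The calls were made as follows, unless noted: active = viability at or below 10% of carrier control in both of two separate runs; inconclusive = viability at or below 10% in only one of the two runs; inactive = the rest.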

A short description of assay [1]: Her2 expression decrease, cell viability multiplex – SKBR3 breast tumor cells, AlphaScreen, ATP viability, primary screen (AID 461;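 active = Her2 level under about 52% in both replicate screens, with viability over 70% of control, limit read from the data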;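 as to Her2 level: lower value means less Her2 protein in the cells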;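 as to viability: percent of carrier control wells set as 100% viability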). The settings on record: SKBR3 Her2 protein level, 18-24 h, measured here: SKBR3 viability, ATP luminescence, at 10 µM.
Assay [2] deals with Receptor tyrosine-protein kinase erbB-2 (Homo sapiens) (UniProt P04626). The description is as above. As to conditions: 18-24 h, at 10 µM, stronger effect = lower value.
Receptor tyrosine-protein kinase erbB-2 (Homo sapiens), sequence (P04626 whole entry, looked up): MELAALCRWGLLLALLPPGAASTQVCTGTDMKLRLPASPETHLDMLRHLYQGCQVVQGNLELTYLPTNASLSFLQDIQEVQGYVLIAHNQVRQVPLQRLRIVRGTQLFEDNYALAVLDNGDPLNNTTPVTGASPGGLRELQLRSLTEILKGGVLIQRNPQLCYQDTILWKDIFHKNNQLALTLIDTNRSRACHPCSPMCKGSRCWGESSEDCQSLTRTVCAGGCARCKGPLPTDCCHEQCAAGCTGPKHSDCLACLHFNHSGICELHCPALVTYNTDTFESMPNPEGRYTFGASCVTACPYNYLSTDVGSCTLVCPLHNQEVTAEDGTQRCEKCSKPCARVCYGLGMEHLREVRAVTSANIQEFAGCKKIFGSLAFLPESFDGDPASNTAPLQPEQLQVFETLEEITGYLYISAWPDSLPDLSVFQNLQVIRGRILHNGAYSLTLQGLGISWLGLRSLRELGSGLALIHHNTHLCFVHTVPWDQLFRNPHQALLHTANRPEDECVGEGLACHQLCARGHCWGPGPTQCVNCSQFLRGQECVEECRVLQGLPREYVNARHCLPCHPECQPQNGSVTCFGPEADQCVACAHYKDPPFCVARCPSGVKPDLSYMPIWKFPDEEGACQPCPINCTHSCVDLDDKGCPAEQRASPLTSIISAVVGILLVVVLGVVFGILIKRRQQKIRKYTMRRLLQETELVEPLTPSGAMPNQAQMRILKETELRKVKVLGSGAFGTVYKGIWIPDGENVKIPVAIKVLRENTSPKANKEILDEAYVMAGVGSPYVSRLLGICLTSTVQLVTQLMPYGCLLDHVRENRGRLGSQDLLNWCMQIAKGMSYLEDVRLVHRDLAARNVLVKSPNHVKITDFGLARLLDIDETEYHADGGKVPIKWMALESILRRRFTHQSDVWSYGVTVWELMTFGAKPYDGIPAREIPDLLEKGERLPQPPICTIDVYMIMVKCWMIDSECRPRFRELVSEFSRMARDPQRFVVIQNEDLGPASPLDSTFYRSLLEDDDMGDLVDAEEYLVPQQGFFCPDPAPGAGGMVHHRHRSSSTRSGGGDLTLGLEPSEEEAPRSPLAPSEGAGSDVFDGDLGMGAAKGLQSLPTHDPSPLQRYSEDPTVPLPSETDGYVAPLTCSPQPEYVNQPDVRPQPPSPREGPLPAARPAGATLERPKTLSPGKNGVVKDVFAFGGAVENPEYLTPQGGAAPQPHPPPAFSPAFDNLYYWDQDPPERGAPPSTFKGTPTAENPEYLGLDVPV
Assay [3] is described as follows: reduced viability of SK-BR-3 breast cancer cells – cell-based, 24 h, human, pilot screen (AID 572).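 Also: compound exposure lasted between 18 and 24 h rather than exactly 24 h; 100% = carrier-treated control wells.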 As to conditions: SK-BR-3 viability, CellTiter-Glo luminescence, at 10 µM, stronger effect = lower value.
Assay [4] is described as follows: HUVEC growth inhibition – cell-based, human, primary screen (AID 575;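 active = viability at or below 30% in both replicate assays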;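 also: 100% = median of untreated cell wells with 0.1% DMSO on each plate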). The settings on record: HUVEC proliferation, CellTiter-Glo luminescence, 72 h; at 10 µM; stronger effect = lower value. The method in brief: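 Test system: HUVEC primary cells. Quantity: 1250 endothelial cells in each well. Dosing: single-point 10 µM, DMSO 0.1% final. Incubation: 72 h treatment at 37 °C. Measured by: CTG luminescence. Control set: DMSO cell controls and MePR drug controls. Plate: collagen-coated 384-well format.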

Assay [5] is described as follows: H69AR cell proliferation blockers – human, duplicate replicates, primary screen (AID 580;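 active = viability at or under a set limit in both replicates, limit being median viability minus 3 SD, cut at about 48% in these data, passing the limit was not always enough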;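 also: 100% = mean luminescence of untreated wells and 0% = no signal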). The settings on record: H69AR lung tumor cells viability, ATP luminescence, 72 h; at 10 µM; stronger effect = lower value.
A short description of assay [6]: MRP1 drug-resistance reversers in H69AR cells – cell-based, doxorubicin co-treatment, pilot screen (AID 601;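 active = viability loss from added drug above about 55%, and viability with drug at most 40%, in both replicates, limit read from the data, passing the limit was not always enough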). The settings on record: CellTiter-Glo, 72 h, at 10 µM; for differential viability (reversal): stronger effect = higher value.
The nature of assay [7]: yeast transport mutant growth inhibition pilot in 384-well plates, post-Golgi transport modulator project (AID 636; in the data active = inhibition above about 31%). As to conditions: absorbance 615 nm, about 18 h, stronger effect = higher value.
Assay [8] in a line: growth suppression of yeast trafficking mutant, preliminary HTS, modulators of trafficking downstream of Golgi apparatus project, 1536-format plate, OD 615 nm (AID 637; in the data active = inhibition above about 30%). As to conditions: yeast transport mutant growth, absorbance 615 nm, 18 h; stronger effect = higher value.
Setting [9] is: H69AR cells + 2 uM doxorubicin, measured here: viability with 2 uM doxorubicin, stronger effect = lower value.
Setting [10] is: H69AR cells, compound alone cytotoxicity.

Take `CCOC(=O)N1CCN(S(=O)(=O)c2cc(Cl)c(OC)cc2Cl)CC1`: the viability is 85% in assay [1]; 85% (inactive) in assay [3]; 108% (inactive) in assay [4]; 91.1% (inactive) in assay [5]; 91.3% in assay [6] (setting [9]); 91.1% in assay [6] (setting [10]). The Her2 level in assay [2] is 102% (inactive). Further, the differential viability (reversal) in assay [6] (H69AR cells + 2 uM doxorubicin) was -0.21% (inactive). For the same molecule, the inhibition in assay [7] is -2.24% (inactive); in assay [8], -4.92% (inactive).
For the molecule `Cc1ccc(-n2c(=O)c3sccc3n(CC(=O)NCc3ccco3)c2=O)cc1`, the viability in assay [1] is 107%; in assay [3] it was 107% (inactive); in assay [4], 96.5% (inactive); in assay [5] it was 99% (inactive); in assay [6] (setting [9]) it was 91.4%; in assay [6] (setting [10]) it was 99%. Besides, the Her2 level in assay [2] is 102% (inactive). In addition, in assay [6] (H69AR cells + 2 uM doxorubicin), the differential viability (reversal) is 7.63% (inactive). Also, the inhibition in assay [7] was -5.53% (inactive); in assay [8], -2.91% (inactive).
Consider `CCn1cc(C(=O)N=c2sc3ccccc3n2C)c(=O)c2ccc(C)nc21`, for which the viability in assay [1] is 92.5%; in assay [3] it was 92.5% (inactive); in assay [4], 80.3% (inactive); in assay [5], 95.7% (inactive); in assay [6] (setting [9]), 87.8%; in assay [6] (setting [10]) it was 95.7%. For the same molecule, the Her2 level in assay [2] is 84.5% (inactive). For the same molecule, the differential viability (reversal) in assay [6] (H69AR cells + 2 uM doxorubicin) was 7.91% (inactive). Also, the inhibition in assay [7] was 1.41% (inactive); in assay [8], -2.83% (inactive).
As for `Cc1cccc(NC(=O)Cn2c(=O)n(C)c3ccccc32)c1`, the viability in assay [1] is 100%; in assay [3], 100% (inactive); in assay [4], 100% (inactive); in assay [5], 102% (inactive); in assay [6] (setting [9]) it was 92.9%; in assay [6] (setting [10]), 102%. The Her2 level in assay [2] is 90.5% (inactive). In assay [6] (H69AR cells + 2 uM doxorubicin), the differential viability (reversal) is 9.13% (inactive). Besides, the inhibition was -3.33% (inactive) in assay [7] and -2.7% (inactive) in assay [8].
For the molecule `COc1ccccc1NC(=O)c1ccc(COc2ccccc2OC)o1`, the viability is 95.5% in assay [1]; 95.5% (inactive) in assay [3]; 87.6% (inactive) in assay [4]; 97.2% (inactive) in assay [5]; 91.3% in assay [6] (setting [9]); 97.2% in assay [6] (setting [10]). In addition, the Her2 level in assay [2] is 97% (inactive). Moreover, the differential viability (reversal) in assay [6] (H69AR cells + 2 uM doxorubicin) was 5.99% (inactive). Further, the results for the inhibition in assay [7] and in assay [8] were -6.27% (inactive) and 0% (inactive), respectively.
With `Clc1ccc(OCc2nc(-c3ccccn3)no2)c(Br)c1`, the viability was 82.5% in assay [1]; 82.5% (inactive) in assay [3]; 55.6% (inactive) in assay [4]; 102% (inactive) in assay [5]; 98.4% in assay [6] (setting [9]); 102% in assay [6] (setting [10]). Moreover, the Her2 level in assay [2] is 92.5% (inactive). Besides, the differential viability (reversal) in assay [6] (H69AR cells + 2 uM doxorubicin) is 3.96% (inactive). Besides, the inhibition in assay [7] is -0.26% (inactive); in assay [8] it was -8.67% (inactive).
As for `Cn1c(=O)c2c(nc(NCCc3ccccc3)n2CC(=O)NCCc2ccccc2)n(C)c1=O`, the viability is 91% in assay [1]; 91% (inactive) in assay [3]; 99.9% (inactive) in assay [4]; 79% (inactive) in assay [5]; 70.2% in assay [6] (setting [9]); 79% in assay [6] (setting [10]). In assay [2], the Her2 level was 90.5% (inactive). The differential viability (reversal) in assay [6] (H69AR cells + 2 uM doxorubicin) was 8.86% (inactive). The inhibition in assay [7] is -1.05% (inactive); in assay [8] it was 9.68% (inactive).
Consider `Fc1ccc(C(c2nnnn2Cc2ccco2)N2CCN(C3CCCCC3)CC2)cc1` (stereo not given), for which the viability in assay [1] is 67%; in assay [3] it was 67% (inactive); in assay [4], 92.5% (inactive); in assay [5], 94.1% (inactive); in assay [6] (setting [9]) it was 88.5%; in assay [6] (setting [10]), 94.1%. In addition, the Her2 level in assay [2] was 86.5% (inactive). Moreover, in assay [6] (H69AR cells + 2 uM doxorubicin), the differential viability (reversal) is 5.67% (inactive). In addition, the inhibition is 2% (inactive) in assay [7] and 21.9% (inactive) in assay [8].
On to `CC(C)CCNc1cc(=O)n(C)c(=O)n1C`, for which the viability in assay [1] is 83.5%; in assay [3], 83.5% (inactive); in assay [4], 91% (inactive); in assay [5], 88.2% (inactive); in assay [6] (setting [9]), 88.6%; in assay [6] (setting [10]), 88.2%. The Her2 level in assay [2] is 120% (inactive). Also, the differential viability (reversal) in assay [6] (H69AR cells + 2 uM doxorubicin) was -0.405% (inactive). For the same molecule, the inhibition was -1.3% (inactive) in assay [7] and 20.3% (inactive) in assay [8].
As to `CCn1cc(S(=O)(=O)CC(=O)Nc2ccc(OC)cc2)c2ccccc21`, the viability in assay [1] was 104%; in assay [3], 104% (inactive); in assay [4], 105% (inactive); in assay [5], 91.8% (inactive); in assay [6] (setting [9]), 70.4%; in assay [6] (setting [10]) it was 91.8%. Further, the Her2 level in assay [2] is 88% (inactive). In addition, the differential viability (reversal) in assay [6] (H69AR cells + 2 uM doxorubicin) was 21.4% (inactive). Also, the inhibition is -1.6% (inactive) in assay [7] and 0% (inactive) in assay [8].
Turning to `Cc1oc(-c2ccc(Cl)cc2)nc1CS(=O)CC(=O)NCCCN(C)C1CCCCC1` (stereo not given), the viability was 91.5% in assay [1]; 91.5% (inactive) in assay [3]; 66.3% (inactive) in assay [4]; 87.1% (inactive) in assay [5]; 76.3% in assay [6] (setting [9]); 87.1% in assay [6] (setting [10]). The Her2 level in assay [2] is 101% (inactive). In addition, the differential viability (reversal) in assay [6] (H69AR cells + 2 uM doxorubicin) is 10.8% (inactive). Moreover, the inhibition was -2.99% (inactive) in assay [7] and 5.56% (inactive) in assay [8].
For the molecule `O=C(NC1CCCCC1)C1CC(O)CN1C(=O)OCc1ccccc1` (stereo not given), the viability is 88% in assay [1]; 88% (inactive) in assay [3]; 110% (inactive) in assay [4]; 93.4% (inactive) in assay [5]; 83.9% in assay [6] (setting [9]); 93.4% in assay [6] (setting [10]). In addition, the Her2 level in assay [2] was 93% (inactive). In assay [6] (H69AR cells + 2 uM doxorubicin), the differential viability (reversal) was 9.51% (inactive). For the same molecule, the results for the inhibition in assay [7] and in assay [8] were 0.13% (inactive) and -3.09% (inactive), respectively.
In the case of `CCc1cccc(NC(=O)C2CCCN(S(=O)(=O)c3c(C)[nH]c(=O)[nH]c3=O)C2)c1` (stereo not given), the viability in assay [1] is 89.5%; in assay [3], 89.5% (inactive); in assay [4], 97% (inactive); in assay [5] it was 95% (inactive); in assay [6] (setting [9]), 88.2%; in assay [6] (setting [10]) it was 95%. Moreover, the Her2 level in assay [2] was 82% (inactive). In addition, the differential viability (reversal) in assay [6] (H69AR cells + 2 uM doxorubicin) was 6.79% (inactive). In addition, the inhibition in assay [7] was -2.89% (inactive); in assay [8], -3.83% (inactive).
Regarding `Cn1nnnc1SCc1cn2cccnc2n1`, the viability was 112% in assay [1]; 112% (inactive) in assay [3]; 101% (inactive) in assay [4]; 89.3% (inactive) in assay [5]; 89.4% in assay [6] (setting [9]); 89.3% in assay [6] (setting [10]). For the same molecule, the Her2 level in assay [2] is 90.5% (inactive). For the same molecule, the differential viability (reversal) in assay [6] (H69AR cells + 2 uM doxorubicin) was -0.09% (inactive). Further, the values for the inhibition in assay [7] and in assay [8] were -5.33% (inactive) and -3.33% (inactive), respectively.
Take `COc1ccc(OC)c(S(=O)(=O)N2c3ccccc3CC2C)c1` (stereo not given): the viability is 82.5% in assay [1]; 82.5% (inactive) in assay [3]; 77.6% (inactive) in assay [4]; 89.4% (inactive) in assay [5]; 101% in assay [6] (setting [9]); 89.4% in assay [6] (setting [10]). Further, the Her2 level in assay [2] was 109% (inactive). The differential viability (reversal) in assay [6] (H69AR cells + 2 uM doxorubicin) was -11.7% (inactive). The results for the inhibition in assay [7] and in assay [8] were -4.86% (inactive) and -3.93% (inactive), respectively.
`Cc1ccc(S(=O)(=O)N(C)Cc2cc3ccccc3[nH]c2=O)cc1`: the viability is 114% in assay [1]; 114% (inactive) in assay [3]; 111% (inactive) in assay [4]; 91.5% (inactive) in assay [5]; 87.9% in assay [6] (setting [9]); 91.5% in assay [6] (setting [10]). Further, the Her2 level in assay [2] is 86.5% (inactive). In addition, the differential viability (reversal) in assay [6] (H69AR cells + 2 uM doxorubicin) was 3.6% (inactive). For the same molecule, the inhibition was 0.26% (inactive) in assay [7] and -6.91% (inactive) in assay [8].
